Assay results from ChEMBL document CHEMBL1255443, “CEM-101 activity against Gram-positive organisms” (Antimicrob Agents Chemother, 2010).
Values after ≈ are worked out from the molar mass of the structure shown. Active and inactive are the calls of the source.

Assays:
[1] = system: Streptococcus mitis; assay: Antibacterial activity against Streptococcus mitis 112-1885A assessed as bactericidal at 4 times MIC in 24 hrs by time kill study; type: functional, organism-based
Outline: (§1)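 Time-kill assay following earlier published methods. Each agent tested at 2×, 4× and 8× its MIC for the strain. Viable colony counts taken at 0, 2, 4, 8 and 24 h. Bactericidal activity defined as a ≥3 log10 CFU/ml drop from the starting inoculum within 24 h.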

[2] = system: Streptococcus mitis; assay: Antibacterial activity against Streptococcus mitis 112-1885A assessed as bactericidal at 8 times MIC in 24 hrs by time kill study; type: functional, organism-based; outline: as §1
[3] = system: Staphylococcus aureus; assay: Antibacterial activity against Staphylococcus aureus ATCC 29213 assessed as bactericidal at 8 times MIC in 24 hrs by time kill study; type: functional, organism-based; outline: as §1
[4] = system: Streptococcus mitis; assay: Antibacterial activity against Streptococcus mitis 112-1885A assessed as bactericidal at 2 times MIC in 24 hrs by time kill study; type: functional, organism-based; outline: as §1
[5] = system: Staphylococcus epidermidis; assay: Antibacterial activity against Staphylococcus epidermidis 2777A assessed as bacteriostatic by time kill study
[6] = system: Streptococcus pneumoniae; assay: Antibacterial activity against Streptococcus pneumoniae ATCC 49619 assessed as bactericidal at 4 times MIC in 24 hrs by time kill study; type: functional, organism-based; outline: as §1
[7] = system: Streptococcus pyogenes; assay: Antibacterial activity against Streptococcus pyogenes 117-1612A assessed as bactericidal at 8 times MIC in 24 hrs by time kill study; type: functional, organism-based; outline: as §1
[8] = system: Streptococcus pneumoniae; assay: Antibacterial activity against Streptococcus pneumoniae ATCC 49619 assessed as bactericidal at 8 times MIC in 24 hrs by time kill study; type: functional, organism-based; outline: as §1
[9] = system: Streptococcus pneumoniae; assay: Antibacterial activity against Streptococcus pneumoniae ATCC 49619 assessed as bactericidal at 2 times MIC in 24 hrs by time kill study; type: functional, organism-based; outline: as §1
[10] = system: Staphylococcus aureus; assay: Antimicrobial activity against Staphylococcus aureus 004-573D after passaging with CEM-101 by broth microdilution method; type: functional
Outline: (§2)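 Multistep resistance selection by CLSI reference broth microdilution. The full content of the last well showing growth was resuspended in broth to a 0.5 McFarland standard, and 5 × 10^5 CFU/ml was used for the next MIC panel, repeated over 7 passage days. Reversion was checked by three consecutive drug-free agar passages, followed by a final broth microdilution MIC. A ≥8-fold MIC change from initial counted as significant resistance.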

[11] = system: Enterococcus faecium; assay: Antimicrobial activity against Enterococcus faecium 086-15387A after passaging with CEM-101 by broth microdilution method; type: functional; outline: as §2
[12] = system: Streptococcus pneumoniae; assay: Antibacterial activity against Streptococcus pneumoniae 241B assessed as bacteriostatic by time kill study; type: functional, organism-based; outline: as §1
[13] = system: Streptococcus pneumoniae; assay: Antimicrobial activity against Streptococcus pneumoniae 127-2273B after passaging with CEM-101 by broth microdilution method; type: functional; outline: as §2
[14] = system: Streptococcus pneumoniae; assay: Antimicrobial activity against Streptococcus pneumoniae 063-1085A after passaging with CEM-101 by broth microdilution method; type: functional; outline: as §2
[15] = system: Staphylococcus aureus; assay: Antimicrobial activity against Staphylococcus aureus 117-472D after passaging with CEM-101 by broth microdilution method; type: functional; outline: as §2
[16] = system: Staphylococcus epidermidis; assay: Antibacterial activity against Staphylococcus epidermidis assessed as log cell killing at 8 times MIC in 24 hrs by time kill study; type: functional; outline: as §1
[17] = system: Streptococcus pyogenes; assay: Antimicrobial activity against Streptococcus pyogenes 088-11708A after passaging with CEM-101 by broth microdilution method; type: functional; outline: as §2
[18] = system: Haemophilus influenzae; assay: Antimicrobial activity against Haemophilus influenzae ATCC 49247 after passaging with CEM-101 by broth microdilution method; type: functional; outline: as §2
[19] = system: Streptococcus pyogenes; assay: Antibacterial activity against Streptococcus pyogenes assessed as log cell killing at 8 times MIC in 24 hrs by time kill study; type: functional; outline: as §1
[20] = system: Streptococcus pyogenes; assay: Antibacterial activity against Streptococcus pyogenes 088-11708A assessed as bactericidal at 4 times MIC in 24 hrs by time kill study; type: functional, organism-based; outline: as §1
[21] = system: Staphylococcus aureus; assay: Antimicrobial activity against Staphylococcus aureus 117-453D after passaging with CEM-101 by broth microdilution method; type: functional; outline: as §2
[22] = system: Staphylococcus epidermidis; assay: Antibacterial activity against Staphylococcus epidermidis 2777A assessed as bactericidal at 8 times MIC in 24 hrs by time kill study
[23] = system: Staphylococcus epidermidis; assay: Antibacterial activity against Staphylococcus epidermidis 2777A assessed as bactericidal at 2 times MIC in 24 hrs by time kill study
[24] = system: Streptococcus pneumoniae; assay: Antimicrobial activity against Streptococcus pneumoniae ATCC 49619 after passaging with CEM-101 by broth microdilution method; type: functional; outline: as §2
[25] = system: Enterococcus faecium; assay: Antimicrobial activity against Enterococcus faecium 067- after passaging with CEM-101 by broth microdilution method; type: functional; outline: as §2
[26] = system: Enterococcus faecalis; assay: Antimicrobial activity against Enterococcus faecalis 067-6633A after passaging with CEM-101 by broth microdilution method; type: functional; outline: as §2
[27] = system: Enterococcus faecalis; assay: Antimicrobial activity against Enterococcus faecalis ATCC 29212 after passaging with CEM-101 by broth microdilution method; type: functional; outline: as §2
[28] = system: Staphylococcus epidermidis; assay: Antibacterial activity against Staphylococcus epidermidis 2777A assessed as bactericidal at 4 times MIC in 24 hrs by time kill study
[29] = system: Enterococcus faecalis; assay: Antimicrobial activity against Enterococcus faecalis 061-6556A after passaging with CEM-101 by broth microdilution method; type: functional; outline: as §2
[30] = system: Staphylococcus haemolyticus; assay: Antimicrobial activity against Staphylococcus haemolyticus 064-4090A after passaging with CEM-101 by broth microdilution method; type: functional; outline: as §2
[31] = system: Staphylococcus aureus; assay: Antibacterial activity against Staphylococcus aureus ATCC 29213 assessed as bactericidal at 4 times MIC in 24 hrs by time kill study; type: functional, organism-based; outline: as §1
[32] = system: Streptococcus mitis; assay: Antimicrobial activity against Streptococcus mitis 112-1885A after passaging with CEM-101 by broth microdilution method; type: functional; outline: as §2
[33] = system: Staphylococcus aureus; assay: Antimicrobial activity against Staphylococcus aureus NRS384 after passaging with CEM-101 by broth microdilution method; type: functional; outline: as §2
[34] = system: Staphylococcus aureus; assay: Antibacterial activity against Staphylococcus aureus ATCC 29213 assessed as log cell killing at 8 times MIC in 24 hrs by time kill study; type: functional; outline: as §1
[35] = system: Staphylococcus aureus; assay: Antimicrobial activity against Staphylococcus aureus ATCC 29213 after passaging with CEM-101 by broth microdilution method; type: functional; outline: as §2
[36] = system: Streptococcus pyogenes; assay: Antibacterial activity against Streptococcus pyogenes 088-11708A assessed as bactericidal at 2 times MIC in 24 hrs by time kill study; type: functional, organism-based; outline: as §1
[37] = system: Streptococcus pyogenes; assay: Antimicrobial activity against Streptococcus pyogenes 117-1612A after passaging with CEM-101 by broth microdilution method; type: functional; outline: as §2
[38] = system: Staphylococcus aureus; assay: Antibacterial activity against Staphylococcus aureus ATCC 29213 assessed as bactericidal at 2 times MIC in 24 hrs by time kill study; type: functional, organism-based; outline: as §1
[39] = system: Enterococcus faecalis; assay: Antibacterial activity against Enterococcus faecalis ATCC 29212 assessed as bacteriostatic by time kill study; type: functional, organism-based; outline: as §1
[40] = system: Moraxella catarrhalis; assay: Antimicrobial activity against Moraxella catarrhalis 117-10142A after passaging with CEM-101 by broth microdilution method; type: functional; outline: as §2
[41] = system: Staphylococcus aureus; assay: Antimicrobial activity against Staphylococcus aureus 024-11490A after passaging with CEM-101 by broth microdilution method; type: functional; outline: as §2
[42] = system: Streptococcus mitis; assay: Antimicrobial activity against Streptococcus mitis 051-4933A after passaging with CEM-101 by broth microdilution method; type: functional; outline: as §2
[43] = system: Streptococcus pneumoniae; assay: Antimicrobial activity against Streptococcus pneumoniae 075-241B after passaging with CEM-101 by broth microdilution method; type: functional; outline: as §2
[44] = system: Staphylococcus epidermidis; assay: Antimicrobial activity against Staphylococcus epidermidis 095-2777A by broth microdilution method
[45] = system: Streptococcus pneumoniae; assay: Antibacterial activity against Streptococcus pneumoniae ATCC 49619 assessed as log cell killing at 8 times MIC in 24 hrs by time kill study; type: functional; outline: as §1
[46] = system: Streptococcus pyogenes; assay: Antibacterial activity against Streptococcus pyogenes 088-11708A assessed as bactericidal at 8 times MIC in 24 hrs by time kill study; type: functional, organism-based; outline: as §1

Structure (SMILES): CC[C@H]1OC(=O)[C@H](C)C(=O)[C@H](C)[C@@H](O[C@@H]2O[C@H](C)C[C@H](N(C)C)[C@H]2O)[C@](C)(OC)C[C@@H](C)C(=O)[C@H](C)[C@H]2N(CCCCn3cnc(-c4cccnc4)c3)C(=O)O[C@]12C
- Activity [1]: Active
- Activity [2]: Active
- Activity [3]: Active
- Activity [4]: Active
- Activity [5]: Active

Structure (SMILES): CC[C@H]1OC(=O)[C@H](C)[C@@H](O[C@H]2C[C@@](C)(OC)[C@@H](O)[C@H](C)O2)[C@H](C)[C@@H](O[C@@H]2O[C@H](C)C[C@H](N(C)C)[C@H]2O)[C@](C)(O)C[C@@H](C)C(=O)[C@H](C)[C@@H](O)[C@]1(C)O
- Activity [6]: Active
- Activity [3]: Active
- Activity [7]: Active
- Activity [8]: Active
- Activity [9]: Active

Structure (SMILES): CC[C@H]1OC(=O)[C@H](C)[C@@H](O[C@H]2C[C@@](C)(OC)[C@@H](O)[C@H](C)O2)[C@H](C)[C@@H](O[C@@H]2O[C@H](C)C[C@H](N(C)C)[C@H]2O)[C@](C)(OC)C[C@@H](C)C(=O)[C@H](C)[C@@H](O)[C@]1(C)O [CLARITHROMYCIN]
- Activity [3]: Active

Structure (SMILES): CC[C@H]1OC(=O)[C@@](C)(F)C(=O)[C@H](C)[C@@H](O[C@@H]2O[C@H](C)C[C@H](N(C)C)[C@H]2O)[C@](C)(OC)C[C@@H](C)C(=O)[C@H](C)[C@H]2N(CCCCn3cc(-c4cccc(N)c4)nn3)C(=O)O[C@]12C [SOLITHROMYCIN]
- MIC [10]: 0.12 µg/mL (≈ 0.142 µM)
- MIC [11]: 1 µg/mL (≈ 1.18 µM)
- Activity [12]: Active
- MIC [13]: 0.06 µg/mL (≈ 0.071 µM)
- MIC [14]: 0.015 µg/mL (≈ 0.0178 µM)
- MIC [15]: 0.12 µg/mL (≈ 0.142 µM)
- Activity [16]: >=3 log10CFU/ml
- MIC [17]: 0.06 µg/mL (≈ 0.071 µM)
- MIC [18]: 2 µg/mL (≈ 2.37 µM)
- Activity [19]: >=3 log10CFU/ml
- Activity [20]: Active
- MIC [21]: 0.12 µg/mL (≈ 0.142 µM)
- Activity [22]: Active
- Activity [23]: Active
- MIC [24]: 0.008 µg/mL (≈ 0.00947 µM)
- MIC [25]: 0.06 µg/mL (≈ 0.071 µM)
- MIC [26]: 2 µg/mL (≈ 2.37 µM)
- MIC [27]: 0.03 µg/mL (≈ 0.0355 µM)
- Activity [28]: Active
- MIC [29]: 0.06 µg/mL (≈ 0.071 µM)
- MIC [30]: 0.12 µg/mL (≈ 0.142 µM)
- Activity [31]: Active
- MIC [32]: ≤ 0.008 µg/mL
- MIC [33]: 0.12 µg/mL (≈ 0.142 µM)
- Activity [34]: >=3 log10CFU/ml
- Activity [3]: Active
- MIC [35]: 0.06 µg/mL (≈ 0.071 µM)
- Activity [36]: Active
- MIC [37]: 0.015 µg/mL (≈ 0.0178 µM)
- Activity [38]: Active
- Activity [39]: Active
- MIC [40]: 0.12 µg/mL (≈ 0.142 µM)
- MIC [41]: 0.12 µg/mL (≈ 0.142 µM)
- MIC [42]: 0.12 µg/mL (≈ 0.142 µM)
- MIC [43]: 0.015 µg/mL (≈ 0.0178 µM)
- MIC [44]: 0.12 µg/mL (≈ 0.142 µM)
- Activity [45]: >=3 log10CFU/ml
- Activity [46]: Active
